# Screening data: PubChem BioAssay, Sanford-Burnham Center for Chemical Genomics
# Compounds with a hit are over-represented: about 3.9% of the library has one in this group of screens.
# UPR CHOP act: apoptotic UPR (CHOP) activation; activation, % at 10 µM; AID 449763; CHO-CHOP luciferase reporter, luminescence; percent of tunicamycin response over DMSO baseline; 330,000 compounds, 0.34% hits;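 active = at 10 µM dose, activation of 40% or more, normalized to positive control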;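 also: 100% = tunicamycin at 10 µg/mL and 0% = DMSO alone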
#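 Material: CHO-CHOP cells, stable luciferase reporter of PERK-eIF2a-CHOP signalling; quantity: 500 reporter cells seeded per well; buffer or medium: F12 medium containing 10% fetal bovine serum; compound: one dose, 10 µM in 0.5% DMSO; incubation: 6 h compound treatment, 37 °C; measured by: Steady-Glo luciferase luminescence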
# UPR XBP1 act: adaptive UPR (XBP1) activation; CHO-XBP1 luciferase reporter, IRE1-XBP1 UPR activation, luminescence; percent of tunicamycin response, DMSO as zero; activation, % at 20 µM; 330,000 compounds, 0.33% hits; AID 463104;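 active = versus positive control, 20 µM dose yields 30% or more activation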;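 also: 100% = tunicamycin at 10 µg/mL and 0% = DMSO only wells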
#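 Material – CHO cell line with stable XBP1 luciferase reporter · Buffer or medium – F12 plus 10% FBS · Compound – single point, 20 µM final compound, 1% DMSO · Schedule – 16-18 h cell attachment at 37 °C, then 6 h compound exposure · Signal – Steady-Glo luminescence read · Benchmarks – high control tunicamycin 10 µg/mL final, low control DMSO vehicle only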
# tim10-1 inh: growth inhibitors of tim10-1 mutant yeast; S. cerevisiae tim10-1 ts strain growth, BacTiter-Glo, 24 h; inhibition, % at 20 µM; 330,000 compounds, 2.2% hits; AID 463190;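 active = inhibition of at least 40%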;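 also: mutant grown at 25 °C; 0% = DMSO wells with yeast and 100% = wells holding no yeast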
# TIM10 inh: growth inhibitors of TIM10 yeast strain; S. cerevisiae TIM10 strain growth, BacTiter-Glo luminescence, 24 h; inhibition, % at 10 µM; 330,000 compounds, 1.4% hits; AID 463195;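 active = inhibition of 40% or more at the single tested concentration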;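 also: wild-type TIM10 isogenic control strain grown at permissive 25 °C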
# tim23-1 inh: inhibits growth of tim23-1 mutant yeast; S. cerevisiae tim23-1 growth, BacTiter-Glo luminescence, 24 h; 330,000 compounds, 1.3% hits; inhibition, % at 20 µM; AID 463212;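 active = growth inhibition of the mutant yeast at or above 50%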;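 also: temperature-sensitive mutant grown at 25 °C; plate controls were DMSO-treated mutant yeast for no effect and medium wells lacking yeast for full effect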
# UPR CHOP confirm: apoptotic UPR (CHOP) activation, confirmed; shares compounds with UPR CHOP act; activation, % at 10 µM; 1,000 compounds, 64% hits; AID 463112; CHO-CHOP cells, CHOP-luciferase reporter luminescence; percent of tunicamycin response, DMSO as zero; in the data active = activation above about 33%;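 also: 0% = DMSO wells and 100% = tunicamycin 10 µg/mL wells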
# UPR XBP1 confirm: adaptive UPR (XBP1) activation, confirmed | CHO-XBP1 IRE1-XBP1 luciferase reporter, luminescence | 1,000 compounds, 63% hits | activation, % at 20 µM | shares compounds with UPR XBP1 act | AID 485299;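 active = reporter signal at least 30% of the positive control's activation in two or more of four replicate wells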;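 also: plate controls were DMSO negative control for no effect and tunicamycin 10 µg/mL positive control for full effect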
# * marks the source's active call; other numbers are inactive results; . = not tested or not shown.
SMILES,UPR CHOP act,UPR XBP1 act,tim10-1 inh,TIM10 inh,tim23-1 inh,UPR CHOP confirm,UPR XBP1 confirm
COc1ccc(C2=CC(c3ccc(OC)c(OC)c3)NC(=S)N2)cc1 (configuration not stated),-1,0,12,7,4,.,.
CCOC(=O)c1c(C)[nH]c(C)c1S(=O)(=O)NCCN1CCN(c2ccccc2F)CC1,0,1,19,-2,16,.,.
CCOc1ccccc1-n1c(SCC(=O)Nc2ccc(CC)cc2)nc2n[nH]c(C)c2c1=N,181*,246*,10,3,16,107*,233*
CCc1ccc(NC(=O)C(CC)Sc2nc3cc4c(cc3c(=O)n2Cc2ccco2)OCO4)cc1 (configuration not stated),96*,106*,12,8,11,88*,127*
O=C(COc1ccc(/C=N/NC(=O)c2cc3ccccc3o2)cc1Br)Nc1ccccc1,275*,107*,-20,-5,-19,58*,45*
Cc1sc2nc(CSC(C)C(=O)NC3(C#N)CCCCC3)[nH]c(=O)c2c1C (configuration not stated),-2,1,12,4,3,.,.
Cc1c(C(=O)NCCS(=O)(=O)N2CCN(c3ccccc3F)CC2)cccc1[N+](=O)[O-],0,-5,-9,-8,-12,.,.
COc1ccc(N=c2oc3c(OC)cccc3cc2C(=O)NCc2ccco2)c(OC)c1,172*,74*,23,23,-7,101*,22
O=C(/C=C1\NC2(CCCC2)Cc2ccccc21)C(=O)N/N=C/c1ccc(O)c(O)c1,124*,92*,7,4,19,68*,80*
O=C(NNC(=S)Nc1ccccc1Cl)C1CC1,4,-1,14,-2,-10,.,.
C#CCn1c(=NC(=O)c2ccc(S(=O)(=O)N3CCc4ccccc4C3)cc2)sc2cc(S(N)(=O)=O)ccc21,82*,58*,18,10,10,20,83*
C[C@@H]1CC(=O)[C@H]2CC(CO)=CCC[C@@H]2[C@@]1(C)CC/C(=C/CO)CO,3,-2,8,-3,3,.,.
COC(CNC(=O)CNC(=S)N(Cc1ccccc1)Cc1cccs1)OC,1,0,16,-7,12,.,.
COc1ccc(/C=C2\SC(=S)N(CCCCCC(=O)Nc3cc(C)on3)C2=O)cc1OC,1,5,6,-11,-2,.,.
CC1CCCCC1NC(=O)CSc1nnnn1C (configuration not stated),0,-2,-4,-8,-9,.,.
CCC(C)(C)C1CCc2[nH]nc(C(=O)NN)c2C1 (configuration not stated),0,6,11,-14,20,.,.
O=C(NC(=S)Nc1ccc(NC(=O)c2cccs2)cc1)c1cc2ccccc2o1,57*,121*,-3,15,3,46*,106*
CCOCC(=O)Nc1nc2ccc(OCC)cc2s1,3,0,26,4,34,.,.
COc1ccc(CNC(=O)C2CCCN(c3ncnc4c3nc3n4CCCCC3)C2)cc1 (configuration not stated),-2,-3,2,13,17,.,.
O=C(/C=C/c1c(F)cccc1Cl)Nc1ncccn1,4,0,13,14,23,.,.
FC(F)(F)c1nnc2c(Sc3ccccc3)nc3ccc(Cl)cc3n12,233*,115*,29,21,42,152*,124*
CCOC(=O)Cc1csc(/N=C/c2c(O)n(-c3ccc(C)c(C)c3)c(=O)c3ccccc23)n1,66*,95*,24,7,5,63*,155*
Cc1cc(C)n(-c2nnc(NC(C)(C)C)nn2)n1,3,-4,6,9,7,.,.
COc1ccc(-c2csc3nc(-c4ccc(C)cc4)oc(=O)c23)cc1OC,57*,59*,4,0,9,32,42*
O=C(Nc1ccc(Nc2ccccc2)cc1)C(Cl)Cl,0,-1,6,29,37,.,.
SMILES,UPR CHOP act,UPR XBP1 act,tim10-1 inh,TIM10 inh,tim23-1 inh,UPR CHOP confirm,UPR XBP1 confirm
O=C(Nc1ccccc1Cc1ccccc1)c1ccncc1,1,-3,-7,8,-2,.,.
Cc1ccc(C(=O)O/N=C(\N)c2ccc(Br)cc2)cc1,4,-3,-25,23,21,.,.
COc1ccc(C2=Nn3c(nnc3-c3ccccc3F)SC2)cc1OCC1CC1,1,10,-10,-10,29,.,.
CCOc1cccc(C(=O)Nc2cccc(-c3nnc(-c4ccc(C)cc4)o3)c2)c1,136*,162*,-2,-16,7,54*,160*
COc1ccc(-c2cc(=O)oc3c(C)c(OC(=O)c4cccs4)ccc23)cc1,66*,80*,11,4,-5,89*,114*
C/C(=N\Nc1nc(C)cc(-c2ccccc2)n1)c1ccccc1,9,-1,-5,8,-2,.,.
NS(=O)(=O)c1ccc(N/N=C/c2cn(-c3ccccc3)nc2-c2ccccc2)c([N+](=O)[O-])c1,104*,78*,15,16,-5,0,75*
CC(C)c1cccc(-c2ccc3c(c2)S(=O)(=O)c2cccc(C(=O)NCc4ccccc4Cl)c2C3=O)c1,49*,99*,-2,2,-8,34*,109*
CCN(CC)S(=O)(=O)c1ccc(-c2nnc(SCC(=O)N3CCc4ccccc43)o2)cc1,70*,209*,-16,4,2,1,28
O=C(NN1C(=O)/C(=C/c2ccc(O)c(O)c2)SC1=S)c1ccccc1,43*,59*,28,30,25,2,57*
O=C(NCCC(=O)N1CCC2(CC1)NCCc1[nH]cnc12)c1ccc(Br)cc1,0,-3,-16,4,-9,.,.
CN(C)C(=O)c1ccc(NC(=O)COc2cccc3c2OC(C)(C)C3)cc1,-1,1,18,5,26,.,.
CCOc1ccc(-n2nc3ccc(NC(=O)c4ccc5c(c4)OCCO5)cc3n2)cc1,73*,155*,-26,-14,5,20,122*
COc1cc(SC#N)ccc1N=Cc1c(C)[nH]n(-c2ccc(C)c(C)c2)c1=O,68*,54*,8,34,1,39*,73*
O=C(Nc1ccc(C(F)(F)F)cc1)c1cc(-c2cccnc2)nc2ccc(Br)cc12,124*,91*,29,18,2,81*,90*
C=CCSC1=N/C(=C\c2ccc3c(c2)OCO3)C(=O)S1,-3,-3,18,19,20,.,.
c1ccc(N=Nc2ccc3cccccc2-3)cc1,67*,83*,16,11,19,21,60*
